Data taken from ChEMBL document CHEMBL1177681, “Hybrid diarylbenzopyrimidine non-nucleoside reverse transcriptase inhibitors as promising new leads for improved anti-HIV-1 chemotherapy” (Bioorg Med Chem, 2010).
pEC50: −log10 of the molar value.

Assays:
[1] = Selectivity index, CC50 for human MT4 cells to EC50 for wild type HIV1 3B; type: toxicity, cell-based; settings: read-out: Ratio CC50/EC50
In short: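 Selectivity index is calculated as CC50 in uninfected MT-4 cells divided by EC50 against HIV-1 IIIB. Both come from parallel 4-day MTT readings at 37 °C, with infection at multiplicity of infection 0.02.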

[2] = tested on: Human immunodeficiency virus 2; assay: Antiviral activity against wild type HIV2 ROD infected in human MT4 cells assessed as protection against virus-induced cytopathogenicity after 4 days by MTT assay; type: functional, organism-based; settings: Human immunodeficiency virus 2, ISOLATE ROD, MT4, 96 h
In short: (§1)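 MT-4 cells at 1 × 10⁵ cells/mL infected at multiplicity of infection 0.02, then immediately plated onto serial dilutions of compound (DMSO stocks of 50 mM or higher). After 4 days at 37 °C, viable cells counted by MTT. […] Virus stocks titrated in MT-4 cells as CCID50.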

[3] = tested on: Human immunodeficiency virus 1; assay: Antiviral activity against wild type HIV1 3B infected in human MT4 cells assessed as protection against virus-induced cytopathogenicity after 4 days by MTT assay; type: functional, organism-based; settings: Human immunodeficiency virus 1, 3B, MT4, 96 h; in short: as §1
[4] = Cytotoxicity against human MT4 cells after 4 days by MTT assay; type: cell-based
In short: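 Uninfected MT-4 cells were run in parallel with the antiviral plates and exposed to serial compound dilutions (DMSO stocks of 50 mM or higher) for 4 days at 37 °C. Viability was read by MTT.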

[5] = tested on: Human immunodeficiency virus 1; assay: Antiviral activity against HIV1 with reverse transcriptase K103N, Y181C mutant infected in human MT4 cells assessed as protection against virus-induced cytopathogenicity after 4 days by MTT assay; type: functional, organism-based; settings: Human immunodeficiency virus 1, MT4, 96 h
In short: (§2)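 MT-4 cells at 1 × 10⁵ cells/mL were infected with the mutant HIV-1 at a multiplicity of infection of 0.02. Virus stocks were titred in MT-4 cells as CCID₅₀. Cells were plated at once onto serial compound dilutions, with DMSO stocks at 50 mM or higher. After 4 days at 37 °C, viable cells were counted by MTT. EC₅₀ is the concentration giving 50% protection from viral cytopathicity.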

[6] = tested on: Human immunodeficiency virus 1; assay: Antiviral activity against HIV1 with reverse transcriptase L100I mutant infected in human MT4 cells assessed as protection against virus-induced cytopathogenicity after 4 days by MTT assay; type: functional, organism-based; settings: Human immunodeficiency virus 1, MT4, 96 h; in short: as §2
[7] = tested on: Human immunodeficiency virus 1; assay: Antiviral activity against wild type HIV1 LAI infected in human MT4 cells assessed as protection against virus-induced cytopathogenicity after 4 days by MTT assay; type: functional, organism-based; settings: Human immunodeficiency virus 1, LAI, MT4, 96 h
[8] = tested on: Human immunodeficiency virus 1; assay: Antiviral activity against HIV1 with reverse transcriptase Y181C mutant infected in human MT4 cells assessed as protection against virus-induced cytopathogenicity after 4 days by MTT assay; type: functional, organism-based; settings: Human immunodeficiency virus 1, MT4, 96 h; in short: as §2
[9] = tested on: Human immunodeficiency virus 1; assay: Antiviral activity against HIV1 with reverse transcriptase E138K mutant infected in human MT4 cells assessed as protection against virus-induced cytopathogenicity after 4 days by MTT assay; type: functional, organism-based; settings: Human immunodeficiency virus 1, MT4, 96 h; in short: as §2
[10] = tested on: Human immunodeficiency virus 1; assay: Antiviral activity against HIV1 with reverse transcriptase K103N mutant infected in human MT4 cells assessed as protection against virus-induced cytopathogenicity after 4 days by MTT assay; type: functional, organism-based; settings: Human immunodeficiency virus 1, MT4, 96 h
[11] = tested on: Human immunodeficiency virus 1; assay: Antiviral activity against HIV1 with reverse transcriptase Y188L mutant infected in human MT4 cells assessed as protection against virus-induced cytopathogenicity after 4 days by MTT assay; type: functional, organism-based; settings: Human immunodeficiency virus 1, MT4, 96 h; in short: as §2
[12] = tested on: Human immunodeficiency virus 1; assay: Antiviral activity against HIV1 with reverse transcriptase F227L, V106A mutant infected in human MT4 cells assessed as protection against virus-induced cytopathogenicity after 4 days by MTT assay; type: functional, organism-based; settings: Human immunodeficiency virus 1, MT4, 96 h; in short: as §2

Structure (SMILES)	selectivity ratio [1]	pEC50 [2]	pEC50 [3]	CC50 at 96 h [4] [nM]	pEC50 [5]	pEC50 [6]	pEC50 [7]	pEC50 [8]	pEC50 [9]	pEC50 [10]	pEC50 [11]	pEC50 [12]
N#Cc1ccc(Nc2nc(Oc3ccccc3)c3ccccc3n2)cc1	> 279	< 3.43	5.88	370000	–	–	–	–	–	–	–	–
Cc1ccccc1Oc1nc(Nc2ccc(C#N)cc2)nc2ccccc12	> 6210	< 3.45	7.24	355000	–	–	–	–	–	–	–	–
Cc1cccc(Oc2nc(Nc3ccc(C#N)cc3)nc3ccccc23)c1	> 436	< 3.45	6.08	355000	–	–	–	–	–	–	–	–
COc1ccccc1Oc1nc(Nc2ccc(C#N)cc2)nc2ccccc12	1260	< 4.59	6.92	150000	–	–	–	–	–	–	–	–
Cc1ccc(Oc2nc(Nc3ccc(C#N)cc3)nc3ccccc23)cc1	831	< 4.07	6.98	87000	–	–	–	–	–	–	–	–
N#Cc1ccc(Nc2nc(Oc3ccccc3Cl)c3ccccc3n2)cc1	982	< 4.43	7.43	38000	–	–	–	–	–	–	–	–
N#Cc1ccc(Nc2nc(Oc3ccc(F)cc3)c3ccccc3n2)cc1	> 607	< 3.45	6.23	> 351000	–	–	–	–	–	–	–	–
N#Cc1ccc(Nc2nc(Oc3ccc(Cl)cc3)c3ccccc3n2)cc1	1040	< 3.71	6.72	198000	–	–	–	–	–	–	–	–
N#Cc1ccc(Nc2nc(Oc3ccc(Br)cc3)c3ccccc3n2)cc1	810	< 3.67	6.58	215000	–	–	–	–	–	–	–	–
COc1ccc(Oc2nc(Nc3ccc(C#N)cc3)nc3ccccc23)cc1	> 1790	< 3.47	6.72	340000	< 3.47	–	–	–	–	–	–	–
N#Cc1ccc(Nc2nc(Oc3ccc(Cl)cc3Cl)c3ccccc3n2)cc1	1410	< 4.51	7.64	32000	< 4.51	–	–	–	–	–	–	–
N#Cc1ccc(Nc2nc(Oc3c(Cl)cc(Cl)cc3Cl)c3ccccc3n2)cc1	2630	< 4.26	7.68	56000	5.82	–	–	–	–	–	–	–
Cc1cccc(C)c1Oc1nc(Nc2ccc(C#N)cc2)nc2ccccc12	1510	≤ 5.00	7.64	35000	6.28	–	–	–	–	–	–	–
Cc1cc(C)c(Oc2nc(Nc3ccc(C#N)cc3)nc3ccccc23)c(C)c1	> 3220	< 4.47	7.96	> 34000	5.70	–	–	–	–	–	–	–
Cc1cc(Br)cc(Br)c1Oc1nc(Nc2ccc(C#N)cc2)nc2ccccc12	7930	≤ 4.85	7.72	150000	6.46	–	–	–	–	–	–	–
Cc1cc(Br)c(Oc2nc(Nc3ccc(C#N)cc3)nc3ccccc23)c(Br)c1	1280	≤ 5.34	7.70	25000	6.23	–	–	–	–	–	–	–
N#Cc1ccc(Nc2nc(Oc3c(Br)cc(Br)cc3Br)c3ccccc3n2)cc1	2120	≤ 5.07	7.55	58000	6.03	–	–	–	–	–	–	–
CCOc1cc(C#N)cc(Cl)c1Oc1nc(Nc2ccc(C#N)cc2)nc2ccccc12	2970	< 4.68	8.12	22000	6.54	–	–	–	–	–	–	–
COc1cc(C#N)ccc1Oc1nc(Nc2ccc(C#N)cc2)nc2ccccc12	64200	< 3.85	7.48	≥ 140000	< 3.85	–	–	–	–	–	–	–
COc1cc(C#N)cc(OC)c1Oc1nc(Nc2ccc(C#N)cc2)nc2ccccc12	22000	< 3.71	8.06	194000	6.04	–	–	–	–	–	–	–
CCOc1cc(C#N)cc(OCC)c1Oc1nc(Nc2ccc(C#N)cc2)nc2ccccc12	6770	< 3.97	7.80	108000	< 3.97	–	–	–	–	–	–	–
CCCOc1cc(C#N)cc(OC)c1Oc1nc(Nc2ccc(C#N)cc2)nc2ccccc12	408	< 5.28	7.89	5200	< 5.28	–	–	–	–	–	–	–
CCCOc1cc(C#N)cc(OCC)c1Oc1nc(Nc2ccc(C#N)cc2)nc2ccccc12	2080	< 3.91	7.24	123000	< 3.91	–	–	–	–	–	–	–
Cc1cc(C#N)cc(C)c1Oc1nc(Nc2ccc(C#N)cc2)nc2ccc(Cl)cc12	13800	< 3.93	8.07	117000	6.15	–	–	–	–	–	–	–
COc1cc(C#N)cc(Cl)c1Oc1nc(Nc2ccc(C#N)cc2)nc2ccccc12	46900	< 3.66	8.33	220000	6.80	6.96	8.27	7.31	7.92	≥ 8.27	6.55	6.33
CC(C)Nc1cccnc1N1CCN(C(=O)c2cc3cc(NS(C)(=O)=O)ccc3[nH]2)CC1 [DELAVIRDINE]	> 92	–	6.32	> 43000	< 4.37	5.10	6.21	5.20	6.25	5.19	5.19	5.01
O=C1Nc2ccc(Cl)cc2[C@@](C#CC2CC2)(C(F)(F)F)O1 [EFAVIRENZ]	–	–	–	≥ 6300	6.96	7.49	–	8.24	8.27	7.18	6.65	6.98
Cc1ccnc2c1NC(=O)c1cccnc1N2C1CC1 [NEVIRAPINE]	–	–	5.88	≥ 15000	≤ 4.82	5.69	6.99	< 4.82	6.79	–	< 4.82	< 4.82
